Compound activity as filed in PubChem.
Cneo AK release: Cryptococcus neoformans lysis via adenylate kinase release. C. neoformans lysis, adenylate kinase release luminescence, 4 h; normalised: neutral wells 0, clomiphene wells 100. lysis activity, % at 15 µM. hit rate 0.2% among 360,000. AID 651654;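 active = mean lysis activity across replicates of at least 80%, whatever share of replicates individually reach that level; inactive = mean lysis activity below 80%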
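Material: C. neoformans cells | Amount: Yeast cell density of 5 × 10^6 cells/mL | Medium: Fresh YPD growth medium | Dosing: Single dose | Times: Static 4 h at 37 °C with compound, 1 h detection | Detection: AK luminescence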
F508del corr: CFTR F508del correction in bronchial cells; AID 720511; activity (quench increase), % at 7.58 µM; hit rate 0.36% among 350,000; CFBE cells, YFP halide quenching; stimulated with forskolin plus potentiator P3; % fluorescence drop versus neutral controls;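 active = mean added fluorescence quench of at least 8% versus neutral control, with both replicates also reaching 8%; inconclusive = only one of the mean or replicate conditions met; inactive = mean below 8% and not both replicates reaching 8%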;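 also: cells transiently co-express mutant CFTR-F508del with the halide-sensitive YFP; corrector assay measuring rescue of mutant channel to the surface after 24 h compound exposure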
INS-1E GSIS act: GLuc luminescence reporter in INS-1E cells, primary screen for activators of glucose-dependent secretion of insulin; INS-1E GLuc reporter insulin secretion, 2-3 h; hit rate 0.61% among 370,000; activation, % at 16.6 µM;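 active = lowest replicate activation of at least 40%, so every replicate reaches that level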;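 also: 0% = median of neutral control wells and 100% = median of IBMX positive control wells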
Ecoli rRNA inh: inhibitors of bacterial rRNA selective over humanized ribosomes; E. coli WT GFP vs humanized-ribosome RFP mutants, fluorescence, 24 h; active compounds read low; DMSO median 0, no signal -100; hit rate 1.6% among 350,000; GFP signal change (wild-type ribosome), % (concentration not given with the values);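 active = significant combined selectivity score with lowered wild-type GFP, culture density cut under 30%, mutant RFP and density less affected; inactive = any of these conditions unmet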
miR-122 sensor: miR-122 inhibition in Huh7 cells; hit rate 0.3% among 340,000; Huh7 miR-122 Renilla luciferase sensor, 48 h; neutral wells = 0, positive control = 100; activation (reporter increase), % at 12.5 µM;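 active = mean replicate activation score at least 90 and every replicate individually at or above 90; inconclusive = only one of the two criteria met; inactive = neither criterion met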;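 also: higher luciferase means less miR-122 activity so hits act as miR-122 inhibitors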
Env fusion inh: HIV envelope-mediated fusion inhibition. HeLa-JRFL Env/CEM21 cell fusion, luciferase. inhibition, % at 12.3 µM. hit rate 1.1% among 360,000;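 active = mean replicate inhibition score of at least 50 and every replicate individually at or above 50; inconclusive = only one of the two criteria met; inactive = mean below 50 and not all replicates reaching 50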;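 also: 0% = plate neutral controls and 100% = maraviroc near 300 nM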
* = called active by the depositor; ? = inconclusive; / = not tested or not shown; [ ] = remark or other dose. Sampled rows, rich in hits. Any-hit rate of the full collection: about 3.1%.

SMILES | Cneo AK release | F508del corr | INS-1E GSIS act | Ecoli rRNA inh | miR-122 sensor | Env fusion inh
C[C@@H]1CN([C@@H](C)CO)C(=O)Cc2cc(NC(=O)Cc3cn(C)c4ccccc34)ccc2O[C@@H]1CN(C)S(=O)(=O)c1cccs1 | 51 | 3 | -1 | 0 | 1[16.7 µM] | -31[16.7 µM]
Fc1cccc(Cc2noc(CN3CCSCC3)n2)c1 | / | -2 | 13 | 17 | / | -4
CCOC(=O)c1sc(NC(=O)CCSC)nc1C | 1 | / | / | / | -6 | -1
OC(c1ccccc1)(c1ccccc1)C1CCN(CCCOc2cccc(OC(F)(F)F)c2)CC1 | / | 4 | 160* | -49 | / | 29
CC(C)NC(=O)N[C@H]1CC[C@@H](CCNC(=O)C2CC2)O[C@@H]1CO | 93* | -2 | 15 | 2 | / | -20[16.7 µM]
COc1ccc(C=NNC(=O)CCCC(=O)NN=Cc2ccc(OC)c(O)c2)cc1O | 6 | 15* | 21 | 9 | / | /
O=C(CSc1nc(C2CC2)nc2ccccc12)Nc1ccccc1Cl | -1 | -3 | 15 | 0 | / | 0
Cc1ccc(S(=O)(=O)Nc2ccc3c(c2)C(=O)N([C@@H](C)CO)C[C@H](C)[C@H](CN(C)S(=O)(=O)c2ccc(C)cc2)OCCCC[C@@H](C)O3)cc1 | -4 | 9.1* | 8 | 2 | 5[16.7 µM] | -38[16.7 µM]
C[C@@H]1CN([C@@H](C)CO)C(=O)c2cc(NC(=O)CCCCCC(=O)Nc3ccccc3N)ccc2O[C@H]1CN(C)Cc1ccccc1 | / | -4 | 0 | -2 | / | /
COc1cccc(C(=O)Nc2ccccc2)c1 | / | / | 2 | / | -6 | -122
CCCC(=O)N1CCN(c2nc3c(OC)ccc(Cl)c3s2)CC1 | -1 | -4 | 6 | -36* | -3 | -5
CNC(=O)C[C@@H]1CC[C@@H]2[C@H](COc3ccc(NC(=O)Nc4cc(C)cc(C)c4)cc3C(=O)N2C)O1 | 0 | 3 | 3 | 1 | 3[16.7 µM] | 4[16.7 µM]
COc1ccc(NC(=O)C2CCC2)cc1S(=O)(=O)Nc1cc(C)ccc1Br | 0 | -1 | -37 | -8 | 170* | -23
C[C@H](CO)N1C[C@H](C)[C@H](CN(C)C(=O)Nc2cccc3ccccc23)Oc2ccc(NC(=O)Nc3cccc4ccccc34)cc2CC1=O | -2 | 1 | 26 | -2 | -3[16.7 µM] | 11[16.7 µM]
COc1ccc(NC(=O)c2cc3c(Cl)nc4ccccc4c3s2)cc1OC | 0 | 2 | 5 | -1 | -11 | /
O=C(c1ccccc1)N1CCC(c2nc(-c3ccc(S(=O)(=O)NCC4CCCO4)cc3)no2)CC1 (centres undefined) | / | / | -26 | / | 20 | 87*
Nc1nc(N)nc(-c2ccc([N+](=O)[O-])o2)n1 | / | 3 | 18 | -5.3* | -7 | /
COc1ccc(CNC(=O)CN2C(=O)NC3(CCCCCC3)C2=O)cc1 | 1 | 2 | 62* | 11 | / | -33
CC(C)NC(=O)Nc1ccc2c(c1)C(=O)N(C)[C@H]1CC[C@@H](CC(=O)NCC3CCCCC3)O[C@H]1CO2 | -16 | -1 | -3 | -5 | 23[16.7 µM] | 5[16.7 µM]
COc1cc2cc(C(=O)N3CCN(Cc4ccc5c(c4)OCO5)CC3)[nH]c2cc1OC | -6 | -2 | -7 | -4 | -9 | -11
COCC(=O)Nc1ccc2c(c1)C(=O)N(C)C[C@H](OC)[C@H](C)CN(Cc1cccc(F)c1)[C@@H](C)CO2 | 1 | 1 | -2 | -4 | / | /
O=C(CSc1nc2ccccc2c(=O)n1Cc1ccc(Cl)cc1)NCc1cccs1 | 0 | -2 | 4 | 2 | 7 | 70*
OCCOCCn1c(CCNc2nc(-c3ccc(Cl)cc3)cs2)nc2cc(Cl)c(Cl)cc21 | -5 | 0 | 0 | -2 | 6 | 81*
C[C@H](CO)N1C[C@H](C)[C@H](CN(C)C(=O)NC2CCCCC2)Oc2ccc(N(C)C)cc2CC1=O | 3 | 1 | -7 | 3 | 6[16.7 µM] | -8[16.7 µM]
O=C(C[C@@H]1CC[C@@H](NC(=O)c2ccc3c(c2)OCO3)[C@@H](CO)O1)NCc1ccc(F)cc1 | 7 | -1 | 4 | -7 | / | 2[16.7 µM]
COc1cc(/C=N/NC(=O)c2cc(-c3ccc4c(c3)OCO4)n[nH]2)ccc1O | / | 2 | 13 | -26* | / | -80
